From ChEMBL document CHEMBL4428080, “Discovery and Pharmacological Characterization of Novel Quinazoline-Based PI3K Delta-Selective Inhibitors” (ACS Med Chem Lett, 2016) come the findings set out here.

In brackets after ≈: the same amount, converted by molar mass. A value given as a limit tells only on which side of the number the result lay.

Data set [1] is described as follows: Equilibrium solubility of the compound at pH 6.8 by high-throughput assay. The conditions noted are these: buffer. In kind it is physicochemical. The method in brief:
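High-throughput equilibrium solubility determination at pH 6.8, reported in mM.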

A short description of data set [2]: Octanol/water partition coefficient, log P of the compound by high-throughput assay. The class given is physicochemical.
Data set [3] can be described thus: Dose normalized Cmax in Sprague-Dawley rat at 3 mg/kg, po by HPLC method. The class given is ADME, organism-based. The note with it: in vivo. The procedure, abridged:
(§1)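 Oral PK in Sprague Dawley rats at 3 or 30 mg/kg and in dogs at 0.3 mg/kg. Dose-normalized parameters are scaled to 1 mg·kg^-1.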

A short description of data set [4]: Oral bioavailability in Sprague-Dawley rat at 3 mg/kg by HPLC method. The class given is ADME, organism-based. The note with it: in vivo. The procedure, abridged: as §1
The nature of data set [5]: Volume of distribution at steady state in Sprague-Dawley rat at 1 mg/kg, iv by HPLC method. The class given is ADME, organism-based. The conditions noted are these: in vivo, read-out: Vdss.
The nature of data set [6]: Volume of distribution at steady state in Beagle dog at 0.1 mg/kg, iv by HPLC method. The class given is ADME, organism-based, Canis lupus familiaris. The note with it: in vivo, read-out: Vdss.
Data set [7] can be described thus: Tmax in Sprague-Dawley rat at 3 mg/kg, po by HPLC method. The class given is ADME, organism-based. The note with it: in vivo. The procedure, abridged:
as §1

The nature of data set [8]: Oral bioavailability in Sprague-Dawley rat at 30 mg/kg by HPLC method. In kind it is ADME, organism-based. The conditions noted are these: in vivo. The procedure, abridged:
as §1

Data set [9] is described as follows: Tmax in Sprague-Dawley rat at 30 mg/kg, po by HPLC method. In kind it is ADME, organism-based. The conditions noted are these: in vivo. The procedure, abridged: as §1
Data set [10] in a line: Tmax in Lewis rat blood at 30 mg/kg, po administered as single dose by LC-MS analysis. In kind it is ADME, organism-based. The conditions noted are these: whole blood. The procedure, abridged:
(§2)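 Lewis rats received a single oral dose of 30 mg/kg. Blood was collected at various time points and drug levels were determined.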

The nature of data set [11]: Dose normalized AUC in Sprague-Dawley rat at 3 mg/kg, po by HPLC method. In kind it is ADME, organism-based. The note with it: in vivo.
Data set [12] in a line: Dose normalized AUC in Sprague-Dawley rat at 1 mg/kg, iv by HPLC method. The class given is ADME, organism-based. The note with it: in vivo.
The nature of data set [13]: Dose normalized AUC in Beagle dog at 0.3 mg/kg, po by HPLC method. The conditions noted are these: in vivo. In kind it is ADME, organism-based, Canis lupus familiaris. The method in brief:
as §1

Data set [14] is described as follows: Dose normalized AUC in Beagle dog at 0.1 mg/kg, iv by HPLC method. In kind it is ADME, organism-based, Canis lupus familiaris. The note with it: in vivo.
A short description of data set [15]: Dose normalized AUC in Sprague-Dawley rat at 30 mg/kg, po by HPLC method. In kind it is ADME, organism-based. The note with it: in vivo. The method in brief: as §1
A short description of data set [16]: Dose normalized Cmax in Sprague-Dawley rat at 30 mg/kg, po by HPLC method. In kind it is ADME, organism-based. The conditions noted are these: in vivo. The procedure, abridged: as §1
A short description of data set [17]: Oral bioavailability in Beagle dog at 0.3 mg/kg by HPLC method. In kind it is ADME, organism-based, Canis lupus familiaris. The note with it: in vivo. The method in brief:
as §1

Data set [18] in a line: Drug uptake in Lewis rat blood at 30 mg/kg, po administered as single dose by LC-MS analysis. In kind it is ADME, organism-based. The conditions noted are these: in vivo, read-out: Drug uptake. The method in brief: as §2
Data set [19] can be described thus: Dose normalized Cmax in Beagle dog at 0.3 mg/kg, po by HPLC method. The class given is ADME, organism-based, Canis lupus familiaris. The conditions noted are these: in vivo. The procedure, abridged: as §1
Data set [20] in a line: Tmax in Beagle dog at 0.3 mg/kg, po by HPLC method. The note with it: in vivo. The class given is ADME, organism-based, Canis lupus familiaris. The procedure, abridged:
as §1

As for `COc1ccc(-c2ccc3ncnc(-c4cccc(C(=O)N5CCN(C(C)=O)CC5)c4)c3c2)cc1OC`, the solubility (thermodynamic) in data set [1] turned out to be 800 µM (≈ 397 µg/mL). The molecule further had a logP in data set [2] of 1.9.
In turn, `COc1ccc(-c2ccc3ncnc(-c4cccc(C(=O)N5CCN(C(C)=O)CC5)c4)c3c2)cn1` showed a thermodynamic solubility in data set [1] of over 1000 µM. Moreover, in data set [2], the logP was 2.7.
For `COc1ncc(-c2ccc3ncnc(-c4cccc(C(=O)N5CCN(C(C)=O)CC5)c4)c3c2)cc1C#N`, the Cmax/dose in data set [3] was determined as 48 nM; in [16] it was 20 nM; in data set [19] it was 440 nM. In addition, the values for the bioavailability in [4], in [8] and in data set [17] were 22%, 10% and 42%, respectively. The Vd in data set [5] worked out at 2 L/kg; in [6] it was 1 L/kg. Besides, the Tmax was determined as 3.5 h in [7], 5.3 h in [9], 2 h in [10] and 0.8 h in [20]. Besides, the AUC/dose in [11] was 500 nM·h; in data set [12], 2315 nM·h; in data set [13], 1188 nM·h; in data set [14], 2798 nM·h; in data set [15], 237 nM·h. The thermodynamic solubility in [1] came out at 210 µM (≈ 103 µg/mL). In data set [2], this molecule displayed a logP of 2.8. In addition, the concentration in data set [18] turned out to be 5000 nM.
In [1], `CN1CCN(C(=O)c2cccc(-c3ncnc4ccc(-c5cnc6ccccc6c5)cc34)c2)CC1` had a solubility (thermodynamic) of over 1000 µM. Besides, in data set [2], the logP came out at 3.1.
For `COc1ncc(-c2ccc3ncnc(-c4cccc(C(=O)N5CCN(C)CC5)c4)c3c2)cc1C(F)(F)F` the same measures were 850 µM (≈ 431 µg/mL) and 3.9.
In the case of `COc1ccc(-c2ccc3ncnc(N4CCC[C@H](C(=O)N5CCN(C)CC5)C4)c3c2)cn1`, the solubility (thermodynamic) in data set [1] is over 1000 µM.
On to `COc1ccc(-c2ccc3ncnc(-c4cncc(C(=O)N5CCN(C)CC5)c4)c3c2)cn1`, for which the solubility (thermodynamic) in [1] is over 1000 µM. The molecule further yielded a logP in [2] of 1.9.
With `COc1ncc(-c2ccc3ncnc(-c4cccc(C(=O)N5CCN(C)CC5)c4)c3c2)cc1C#N`, in data set [1], the thermodynamic solubility was determined as 420 µM (≈ 195 µg/mL). The molecule further returned a logP in data set [2] of 1.9.
For `CC(=O)N1CCN(C(=O)c2cccc(-c3ncnc4ccc(-c5cnc6ccccc6c5)cc34)c2)CC1` the same measures were 610 µM (≈ 297 µg/mL) and 2.8.
For `COc1ncc(-c2ccc3ncnc(-c4cccc(C(=O)N5CCN(C(C)=O)CC5)c4)c3c2)cc1C(F)(F)F`, in that order: 380 µM (≈ 203 µg/mL) and 3.1.
For `COc1ccc(-c2ccc3ncnc(-c4cccc(C(=O)N5CCN(C)CC5)c4)c3c2)cn1`, in that order: over 1000 µM and 2.2.
`COc1ccc(-c2ccc3ncnc(-c4cccc(C(=O)N5CCN(C)CC5)c4)c3c2)cc1OC` registered a thermodynamic solubility in data set [1] of 850 µM (≈ 398 µg/mL). The molecule further had a logP in data set [2] of 2.8.

What is called thermodynamic solubility is the concentration in solution at equilibrium with solid. What is called logP is the decadic logarithm of the partition coefficient of the neutral form, usually between octanol and water. A higher logP goes with a more lipophilic compound. A word on the bioavailability: it is dose-corrected exposure relative to a reference, in per cent. Low readings indicate little systemic uptake, high ones much systemic uptake. By Tmax is commonly meant the time at which the peak concentration occurs.
